The text below walks through data of ChEMBL document CHEMBL4665847, “Understanding the Metabolism of Proteolysis Targeting Chimeras (PROTACs): The Next Step toward Pharmaceutical Applications” (J Med Chem, 2020).

The nature of data set [1]: Metabolic stability in cryopreserved human hepatocytes assessed as aliphatic hydroxylation at 1 uM incubated for 4 hrs. The class given is ADME, cell-based, Hepatocyte.
The nature of data set [2]: Metabolic stability in cryopreserved human hepatocytes assessed as glucuronidation at 1 uM incubated for 4 hrs. In kind it is ADME, cell-based, Hepatocyte.
The nature of data set [3]: Metabolic stability in cryopreserved human hepatocytes assessed as O-dealkylation at 1 uM incubated for 4 hrs. The class given is ADME, cell-based, Hepatocyte.
Data set [4] can be described thus: Stability of compound in PBS/ACN-DMSO assessed as compound degradation at 10 uM measured after 3 hrs by LC-MS analysis. The class given is physicochemical. Particulars: read-out: Drug degradation. In short, it runs like this: (§1)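 Nonenzymatic stability: 10 mM DMSO stock diluted to 10 μM in PBS, PBS/ACN (1:1), or DMSO; PBS/ACN-DMSO variant dried under nitrogen at 40 °C and redissolved in DMSO. Solutions kept in LC autosampler at 37 °C for 12 h; LC-MS injections at 0, 3, 6 and 12 h tracking remaining parent.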

Data set [5] is described as follows: Stability of the compound in PBS/ACN assessed as compound degradation at 10 uM measured after 3 hrs by LC-MS analysis. The class given is physicochemical. Particulars: buffer. The procedure, abridged:
as §1

A short description of data set [6]: Stability of compound in DMSO at 10 uM incubated for 12 hrs by LC-MS analysis. In kind it is physicochemical. In short, it runs like this: as §1
A short description of data set [7]: Stability of the compound in PBS at pH 7.4 assessed as compound degradation at 10 uM incubated for 12 hrs by LC-MS analysis. The class given is physicochemical. Particulars: buffer, pH 7.4, 12 h. In short, it runs like this: as §1
Data set [8] can be described thus: Metabolic stability in cryopreserved human hepatocytes assessed as amide hydrolysis at 1 uM incubated for 4 hrs. The class given is ADME, cell-based, Hepatocyte.
A short description of data set [9]: Metabolic stability in cryopreserved human hepatocytes assessed as N-dealkylation at 1 uM incubated for 4 hrs. The class given is ADME, cell-based, Hepatocyte.
Data set [10] addresses T1, Aldehyde oxidase (Homo sapiens, UniProt Q06278).
T1 sequence (Q06278 whole entry): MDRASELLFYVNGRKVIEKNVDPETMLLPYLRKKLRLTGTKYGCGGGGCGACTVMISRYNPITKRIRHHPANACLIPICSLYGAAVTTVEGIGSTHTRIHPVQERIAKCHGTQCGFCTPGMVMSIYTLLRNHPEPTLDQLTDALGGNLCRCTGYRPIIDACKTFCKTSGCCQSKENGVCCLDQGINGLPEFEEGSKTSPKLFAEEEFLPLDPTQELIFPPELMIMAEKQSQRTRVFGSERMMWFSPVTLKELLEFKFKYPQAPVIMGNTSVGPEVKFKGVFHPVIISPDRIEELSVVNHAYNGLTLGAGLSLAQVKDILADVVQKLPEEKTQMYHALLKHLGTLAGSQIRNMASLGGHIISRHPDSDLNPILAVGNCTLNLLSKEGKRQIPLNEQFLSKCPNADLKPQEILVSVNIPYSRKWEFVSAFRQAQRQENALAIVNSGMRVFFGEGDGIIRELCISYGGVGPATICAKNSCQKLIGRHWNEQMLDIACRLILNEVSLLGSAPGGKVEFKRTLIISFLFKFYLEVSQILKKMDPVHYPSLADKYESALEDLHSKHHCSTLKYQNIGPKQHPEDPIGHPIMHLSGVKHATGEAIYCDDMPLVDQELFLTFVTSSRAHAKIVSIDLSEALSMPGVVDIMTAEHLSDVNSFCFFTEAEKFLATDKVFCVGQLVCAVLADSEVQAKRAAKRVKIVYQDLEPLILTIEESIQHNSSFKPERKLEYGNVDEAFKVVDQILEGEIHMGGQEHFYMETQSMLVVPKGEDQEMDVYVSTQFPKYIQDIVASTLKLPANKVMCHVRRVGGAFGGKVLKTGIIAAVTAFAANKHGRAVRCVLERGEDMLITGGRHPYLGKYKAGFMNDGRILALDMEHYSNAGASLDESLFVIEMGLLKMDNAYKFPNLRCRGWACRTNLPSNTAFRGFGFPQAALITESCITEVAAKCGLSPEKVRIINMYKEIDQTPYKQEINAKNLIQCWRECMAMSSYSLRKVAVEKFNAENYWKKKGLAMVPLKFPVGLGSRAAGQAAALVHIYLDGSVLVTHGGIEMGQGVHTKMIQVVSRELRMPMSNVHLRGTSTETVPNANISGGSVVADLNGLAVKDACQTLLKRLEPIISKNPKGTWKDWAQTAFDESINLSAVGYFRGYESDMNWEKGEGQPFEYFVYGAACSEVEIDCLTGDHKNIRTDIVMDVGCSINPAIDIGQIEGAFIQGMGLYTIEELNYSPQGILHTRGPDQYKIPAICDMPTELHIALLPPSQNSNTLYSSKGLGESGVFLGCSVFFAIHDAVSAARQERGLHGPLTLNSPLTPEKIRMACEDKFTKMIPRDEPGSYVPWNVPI
The experiment in a line: Metabolic stability in human liver cytosol assessed as AOX1 mediated drug metabolism by measuring amide hydrolysis at 1 uM incubated up to 90 mins in presence of hydralazine by LC-MS/MS analysis. Particulars: 1.5 h. The class given is ADME, subcellular.

Data set [11] addresses T1, Aldehyde oxidase. The experiment in a line: Metabolic stability in human liver cytosol assessed as AOX1 mediated drug metabolism by measuring hydroxylation at 1 uM incubated up to 90 mins in absence of hydralazine by LC-MS/MS analysis. The note with it: 1.5 h. In kind it is ADME, subcellular.
A short description of data set [12]: Metabolic stability in cryopreserved human hepatocytes assessed as aromatic hydroxylation at 1 uM incubated for 4 hrs. The class given is ADME, cell-based, Hepatocyte.
The nature of data set [13]: Metabolic stability in cryopreserved human hepatocytes assessed as aliphatic carbonylation at 1 uM incubated for 4 hrs. In kind it is ADME, cell-based, Hepatocyte.
Data set [14] in a line: Metabolic stability in cryopreserved human hepatocytes assessed as dehydrogenation at 1 uM incubated for 4 hrs. The class given is ADME, cell-based, Hepatocyte.

The structures appear in SMILES notation.

With `Oc1c(-c2csc(N3CCOCC3)n2)ccc(F)c1F`, the Drug metabolism result in [1], in data set [2] and in data set [3] was “Metabolite_Detected” in each case.
On to `Cc1sc2c(c1C)C(c1ccc(Cl)cc1)=N[C@@H](CC(=O)NCCCCNC(=O)COc1cccc3c1C(=O)N(C1CCC(=O)NC1=O)C3=O)c1nnc(C)n1-2` (some centres not stated), for which, in [4], the degraded at 3 h, 10 µM came to 10%. In addition, the Stabilty entry in data set [5] is “Unstable”; in [6], “Stable”; in data set [7], “Unstable”.
For the compound `O=C(COc1cccc2c1C(=O)N(C1CCC(=O)NC1=O)C2=O)NCCOCCOCCNC(=O)COc1c(-c2csc(N3CCOCC3)n2)ccc(F)c1F` (configuration not stated), the Drug metabolism result in [1], in data set [3] and in data set [8] was “Metabolite_Detected” each time.
In the case of `O=C(COc1cccc2c1C(=O)N(C1CCC(=O)NC1=O)C2=O)NCCCCCCCCNC(=O)COc1c(-c2csc(N3CCOCC3)n2)ccc(F)c1F` (configuration not stated), the Drug metabolism entry in data set [3], in [9] and in [8] was “Metabolite_Detected” each time.
Regarding `Cc1ncsc1-c1ccc([C@H](C)NC(=O)[C@@H]2C[C@@H](O)CN2C(=O)[C@@H](NC(=O)CCCCNC(=O)COc2c(-c3csc(N4CCOCC4)n3)ccc(F)c2F)C(C)(C)C)cc1`, the Drug metabolism result at Aldehyde oxidase [10] and on Aldehyde oxidase [11] was “Metabolite_Detected” in each case.
As for `Cc1ncsc1-c1ccc([C@H](C)NC(=O)[C@@H]2C[C@@H](O)CN2C(=O)[C@@H](N)C(C)(C)C)cc1`, the Drug metabolism result in data set [1], in data set [12], in data set [9] and in data set [13] was “Metabolite_Detected” each time.
In the case of `Cc1sc2c(c1C)C(c1ccc(Cl)cc1)=N[C@@H](CC(=O)NCCCCCCCCNc1cccc3c1C(=O)N(C1CCC(=O)NC1=O)C3=O)c1nnc(C)n1-2` (some centres not stated), the Drug metabolism entry in [1], in data set [14] and in data set [9] was “Metabolite_Detected” in each case.
Turning to `O=C(COc1c(-c2csc(N3CCOCC3)n2)ccc(F)c1F)NCCCCCCCCNc1cccc2c1C(=O)N(C1CCC(=O)NC1=O)C2=O` (configuration not stated), the Drug metabolism result in data set [1], in [3], in [9] and in data set [8] was “Metabolite_Detected” each time.
`Cc1ncsc1-c1ccc([C@H](C)NC(=O)[C@@H]2C[C@@H](O)CN2C(=O)[C@@H](NC(=O)CCCCN(C)C(=O)COc2c(-c3csc(N4CCOCC4)n3)ccc(F)c2F)C(C)(C)C)cc1`: the Drug metabolism result on Aldehyde oxidase [10] and at Aldehyde oxidase [11] was “Metabolite_Detected” each time.
Regarding `O=C(COc1c(-c2csc(N3CCOCC3)n2)ccc(F)c1F)NCCOCCOCCNc1cccc2c1C(=O)N(C1CCC(=O)NC1=O)C2=O` (configuration not stated), the Drug metabolism result in [3], in [9] and in data set [8] was “Metabolite_Detected” each time.
For the compound `Cc1sc2c(c1C)C(c1ccc(Cl)cc1)=N[C@@H](CC(=O)O)c1nnc(C)n1-2`, in data set [1], the Drug metabolism result is reported as “Metabolite_Detected”.
For the compound `Cc1ncsc1-c1ccc([C@H](C)NC(=O)[C@@H]2C[C@@H](O)CN2C(=O)[C@@H](NC(=O)COCCOCCNC(=O)COc2c(-c3csc(N4CCOCC4)n3)ccc(F)c2F)C(C)(C)C)cc1`, the Drug metabolism result in [2], in [14], in data set [3] and in data set [8] was “Metabolite_Detected” in each case.
Turning to `Nc1cccc2c1C(=O)N(C1CCC(=O)NC1=O)C2=O` (configuration not stated) [POMALIDOMIDE], the Drug metabolism result in data set [8] is “Metabolite_Detected”.
